Test results reported in ChEMBL document CHEMBL2069244 (Bioorg Med Chem Lett, 2012).
Activity calls are given as the source filed them.

Experiments:
Mus musculus [1] = assay: Anticonvulsant activity in mouse assessed as protection against maximal electroshock-induced seizures at 30 mg/kg, ip after 0.5 hrs; format: functional, organism-based; set-up: dose 30 mg/kg
Summary of the method: (§1)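 Mice dosed ip in 30% polyethylene glycol. Corneas pretreated with 1% tetracaine, then 60 Hz alternating current (50 mA) applied for 0.2 s via corneal electrodes. Protection means absence of the hindlimb tonic extensor component. Scored as number protected/number tested.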

Mus musculus [2] = assay: Anticonvulsant activity in mouse assessed as protection against maximal electroshock-induced seizures at 100 mg/kg, ip after 4 hrs; format: functional, organism-based; set-up: dose 100 mg/kg; summary of the method: as §1
Mus musculus [3] = assay: Anticonvulsant activity in mouse assessed as protection against maximal electroshock-induced seizures at 100 mg/kg, ip after 0.5 hrs; format: functional, organism-based; set-up: dose 100 mg/kg; summary of the method: as §1
Mus musculus [4] = assay: Anticonvulsant activity in mouse assessed as protection against maximal electroshock-induced seizures at 300 mg/kg, ip after 0.5 hrs; format: functional, organism-based; set-up: dose 300 mg/kg; summary of the method: as §1
Mus musculus [5] = assay: Anticonvulsant activity in mouse assessed as protection against maximal electroshock-induced seizures at 300 mg/kg, ip after 4 hrs; format: functional, organism-based; set-up: dose 300 mg/kg; summary of the method: as §1
Mus musculus [6] = assay: Anticonvulsant activity in mouse assessed as protection against maximal electroshock-induced seizures at 30 mg/kg, ip after 0.25 hrs; format: functional, organism-based; set-up: dose 30 mg/kg; summary of the method: as §1
Mus musculus [7] = assay: Anticonvulsant activity in mouse assessed as protection against maximal electroshock-induced seizures at 30 mg/kg, ip after 1 hr; format: functional, organism-based; set-up: dose 30 mg/kg; summary of the method: as §1
Mus musculus [8] = assay: Anticonvulsant activity in mouse assessed as protection against maximal electroshock-induced seizures at 30 mg/kg, ip after 2 hrs; format: functional, organism-based; set-up: dose 30 mg/kg; summary of the method: as §1
Mus musculus [9] = assay: Anticonvulsant activity in mouse assessed as protection against maximal electroshock-induced seizures at 30 mg/kg, ip after 4 hrs; format: functional, organism-based; set-up: dose 30 mg/kg; summary of the method: as §1
Mus musculus [10] = assay: Anticonvulsant activity in mouse assessed as protection against maximal electroshock-induced seizures at 30 mg/kg, ip after 6 hrs; format: functional, organism-based; set-up: dose 30 mg/kg; summary of the method: as §1
Mus musculus [11] = assay: Anticonvulsant activity in mouse assessed as protection against subcutaneous pentylenetetrazole-induced seizures at 30 mg/kg, ip after 0.5 hrs; format: functional, organism-based; set-up: dose 30 mg/kg
Mus musculus [12] = assay: Anticonvulsant activity in mouse assessed as protection against subcutaneous pentylenetetrazole-induced seizures at 100 mg/kg, ip after 0.5 hrs; format: functional, organism-based; set-up: dose 100 mg/kg
Mus musculus [13] = assay: Anticonvulsant activity in mouse assessed as protection against subcutaneous pentylenetetrazole-induced seizures at 300 mg/kg, ip after 0.5 hrs; format: functional, organism-based; set-up: dose 300 mg/kg
Mus musculus [14] = assay: Anticonvulsant activity in mouse assessed as protection against subcutaneous pentylenetetrazole-induced seizures at 30 mg/kg, ip after 4 hrs; format: functional, organism-based; set-up: dose 30 mg/kg
Mus musculus [15] = assay: Anticonvulsant activity in mouse assessed as protection against subcutaneous pentylenetetrazole-induced seizures at 100 mg/kg, ip after 4 hrs; format: functional, organism-based; set-up: dose 100 mg/kg
Mus musculus [16] = assay: Anticonvulsant activity in mouse assessed as protection against subcutaneous pentylenetetrazole-induced seizures at 300 mg/kg, ip after 4 hrs; format: functional, organism-based; set-up: dose 300 mg/kg
Mus musculus [17] = assay: Neurotoxicity in mouse at 30 mg/kg, ip after 0.5 hrs by 6Hz psychomotor seizure test; format: toxicity, organism-based; set-up: dose 30 mg/kg, route intraperitoneal; conditions: in vivo
Summary of the method: (§2)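 Mice dosed ip in 30% polyethylene glycol and placed on a rotorod at 6 rpm. An animal is scored toxic if it falls off three times within 1 min.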

Mus musculus [18] = assay: Neurotoxicity in mouse at 30 mg/kg, ip after 4 hrs by 6Hz psychomotor seizure test; format: toxicity, organism-based; set-up: dose 30 mg/kg, route intraperitoneal; conditions: in vivo; summary of the method: as §2
Mus musculus [19] = assay: Neurotoxicity in mouse at 100 mg/kg, ip after 0.25 hrs by 6Hz psychomotor seizure test; format: toxicity, organism-based; set-up: dose 100 mg/kg, route intraperitoneal; conditions: in vivo; summary of the method: as §2
Mus musculus [20] = assay: Neurotoxicity in mouse at 100 mg/kg, ip after 0.5 hrs by 6Hz psychomotor seizure test; format: toxicity, organism-based; set-up: dose 100 mg/kg, route intraperitoneal; conditions: in vivo; summary of the method: as §2
Mus musculus [21] = assay: Neurotoxicity in mouse at 100 mg/kg, ip after 1 hrs by 6Hz psychomotor seizure test; format: toxicity, organism-based; set-up: dose 100 mg/kg, route intraperitoneal; conditions: in vivo; summary of the method: as §2
Mus musculus [22] = assay: Neurotoxicity in mouse at 100 mg/kg, ip after 2 hrs by 6Hz psychomotor seizure test; format: toxicity, organism-based; set-up: dose 100 mg/kg, route intraperitoneal; conditions: in vivo; summary of the method: as §2
Mus musculus [23] = assay: Neurotoxicity in mouse at 100 mg/kg, ip after 4 hrs by 6Hz psychomotor seizure test; format: toxicity, organism-based; set-up: dose 100 mg/kg, route intraperitoneal; conditions: in vivo; summary of the method: as §2
Mus musculus [24] = assay: Neurotoxicity in mouse at 100 mg/kg, ip after 6 hrs by 6Hz psychomotor seizure test; format: toxicity, organism-based; set-up: dose 100 mg/kg, route intraperitoneal; conditions: in vivo; summary of the method: as §2
Mus musculus [25] = assay: Neurotoxicity in mouse at 300 mg/kg, ip after 4 hrs by 6Hz psychomotor seizure test; format: toxicity, organism-based; set-up: dose 300 mg/kg, route intraperitoneal; conditions: in vivo; summary of the method: as §2

Measured: Activity

CCCc1cc(C(O)C(F)(F)F)ccc1O (stereo not given)
active: Mus musculus [4] | Mus musculus [5] | Mus musculus [13]
Non-toxic: Mus musculus [17] | Mus musculus [18] | Mus musculus [19] | Mus musculus [20] | Mus musculus [21] | Mus musculus [22] | Mus musculus [23] | Mus musculus [24] | Mus musculus [25]
inactive: all other assays above
